From ChEMBL document CHEMBL4402562, “Discovery of Novel Peptidomimetic Boronate ClpP Inhibitors with Noncanonical Enzyme Mechanism as Potent Virulence Blockers in Vitro and in Vivo” (J Med Chem, 2020)
Calls of active or inactive are those of the source. No cut-off for these calls is given here.

Legend:
[1] = target: T1, ATP-dependent Clp protease proteolytic subunit (Staphylococcus aureus (strain NCTC 8325), UniProt Q2G036); test: Inhibition of ClpP in methicillin-resistant Staphylococcus aureus ATCC 33591 assessed as reduction in bacteria-induced hemolysis of sheep erythrocytes by measuring hemoglobin release incubated for 15 mins
T1 sequence (Q2G036 whole entry): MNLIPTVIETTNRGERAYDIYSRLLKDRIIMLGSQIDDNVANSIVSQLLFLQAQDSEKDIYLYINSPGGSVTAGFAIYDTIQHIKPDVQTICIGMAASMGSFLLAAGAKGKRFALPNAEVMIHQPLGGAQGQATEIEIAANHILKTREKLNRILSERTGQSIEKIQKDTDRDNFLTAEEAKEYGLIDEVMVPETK

[2] = Cytotoxicity in human HepG2 cells assessed as reduction in cell viability incubated for 24 hrs by MTT assay; type: cell-based
How it was run: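 MTT assay. HeLa (3×10^3 cells) or HepG2 (4×10^3 cells) seeded in DMEM and grown 24 h, then given compound for a further 24 h. Absorbance read at 570 nm against DMSO wells. GI50 from dose-response fit; three experiments, triplicate wells.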

[3] = target: T1, ATP-dependent Clp protease proteolytic subunit; test: Binding affinity to N-terminal His6-sumo-tagged full length Staphylococcus aureus ClpP expressed in Escherichia coli […] assessed as shifting of melting peak of SaClpP by differential scanning calorimetry analysis
How it was run: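 DSC: 0.5 mg/mL (25 µM) SaClpP with 100 µM compound or two-fold dilution series, RT; scanned 30-90 °C at 1 °C/min, buffer-buffer scan subtracted; Tm from thermogram peak maximum; single run.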

[4] = Inhibition of human ClpP (57 to 277 residues) expressed in Escherichia coli […] pre-incubated for 10 mins before Ac-WLA-AMC addition and measured after 1 hr by fluorescence based assay relative to control
How it was run: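 hClpP (3.5 μM monomer) in 25 mM Tris-HCl pH 8.0, 100 mM KCl. Preincubated 10 min at RT with inhibitor, two-fold dilutions over 8 steps from 100 μM. Then 100 μM Ac-WLA-AMC, 380/440 nm for 1 h at 37 °C, slopes normalized to DMSO. Thrice, triplicate wells.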

[5] = Inhibition of Pseudomonas aeruginosa ClpP1 expressed in Escherichia coli […] pre-incubated for 10 mins before Suc-LY- AMC addition and measured after 1 hr by fluorescence based assay relative to control
How it was run: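 PaClpP1 (0.5 μM monomer) in 25 mM Tris-Cl pH 7.5, 150 mM NaCl. Preincubated 10 min at RT with inhibitor, two-fold dilutions over 8 steps from 50 μM. Then 50 μM Suc-LY-AMC, 380/440 nm for 1 h at 37 °C, slopes normalized to DMSO. Thrice, triplicate wells.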

[6] = target: 20S proteasome (Homo sapiens) (UniProt P49721+P20618+P28074+P28062+P28065+P28072+P25786+P25787+P25788+P25789+P28066+P60900+O14818+Q8TAA3+P40306+A5LHX3+P49720+P28070+Q99436); test: Inhibition of 20S proteasome (unknown origin) pre-incubated before Suc-LLVY-AM addition and measured after 1 hr by fluorescence based assay; type: protein-complex assay
[7] = Inhibition of AlgW (unknown origin) up to 100 uM pre-incubated for 10 mins before Abz-T-V-A-W-pNA addition and measured after 1 hr by fluorescence based assay
[8] = target: T2, ATP-dependent Clp protease proteolytic subunit (Staphylococcus aureus (strain NCTC 8325)) (UniProt Q2G036); test: Inhibition of ClpP in wild type Staphylococcus aureus NCTC8325 assessed as reduction in bacteria-induced hemolysis of sheep erythrocytes by measuring hemoglobin release incubated for 15 mins
T2 sequence (whole entry): T1 sequence (Q2G036 whole entry)
How it was run: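 S. aureus strains grown overnight in MHB, diluted to OD600 0.05, then grown at 37 °C to OD600 ~0.6. Serially diluted inhibitor or DMSO added for 8 h more growth. Supernatant mixed 1:1 with 5% sheep erythrocytes, spun 1,500 rpm for 15 min, hemoglobin read at 545 nm. EC50 by nonlinear fit; thrice, triplicate tubes.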

Staphylococcus aureus [9] = test: Inhibition of virulence-related genes expression in methicillin-resistant Staphylococcus aureus ATCC 33591 assessed as reduction in agrB expression at 16 uM by qPCR analysis relative to control; type: functional
How it was run: (§1)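 Total RNA from 2×10⁸ CFU treated MRSA by liquid-nitrogen freeze-thaw and TRIzol; qPCR relative to gyrB endogenous control; three experiments, triplicate wells.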

Staphylococcus aureus [10] = test: Inhibition of virulence-related genes expression in methicillin-resistant Staphylococcus aureus ATCC 33591 assessed as reduction in lukS expression at 4 to 16 uM by qPCR analysis relative to control; type: functional, organism-based; how it was run: as §1
[11] = Toxicity in BALB/c mouse model of skin abscess infected with methicillin-resistant Staphylococcus aureus ATCC 33591 assessed as effect on body weight at 1.5 to 3 mg/kg injected into shaved area of skin once daily for 4 days measured every day; type: organism-based; conditions: in vivo, other, 96 h
How it was run: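 Female BALB/c mice, 6-8 weeks, n=5 per group, backs shaved and depilated 1 day before; 50 µL subcutaneous 1.7 × 10⁹ CFU/mL MRSA ATCC 33591. From 6 h post-infection, 40 µL vehicle, vancomycin 3 mg/kg, or compound 1.5 or 3 mg/kg injected at infection site once daily for 4 days; weight recorded daily. Skin homogenised in saline 12 h after last dose, plated on LB agar 37 °C ≥16 h; log10 CFU/abscess; t-test.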

[12] = Toxicity in BALB/c mouse model of skin abscess infected with methicillin-resistant Staphylococcus aureus ATCC 33591 assessed as effect on creatinine levels at 1.5 to 3 mg/kg injected into shaved area of skin once daily for 4 days; type: organism-based; conditions: in vivo, other, 96 h
How it was run: (§2)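 Infected BALB/c mice (n=5/group) dosed 1.5 or 3 mg/kg into the infected skin once daily for 4 days; blood collected on day 4 and day 14, centrifuged 3,500 rpm 15 min, serum biochemistry analysed.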

[13] = Toxicity in BALB/c mouse model of skin abscess infected with methicillin-resistant Staphylococcus aureus ATCC 33591 assessed as effect on uric acid levels at 1.5 to 3 mg/kg injected into shaved area of skin once daily for 4 days; type: organism-based; conditions: in vivo, other, 96 h; how it was run: as §2
[14] = Toxicity in BALB/c mouse model of skin abscess infected with methicillin-resistant Staphylococcus aureus ATCC 33591 assessed as increase in AST levels at 1.5 to 3 mg/kg injected into shaved area of skin once daily for 4 days measured on day 14; type: organism-based; conditions: in vivo, other, 96 h; how it was run: as §2
[15] = Toxicity in BALB/c mouse model of skin abscess infected with methicillin-resistant Staphylococcus aureus ATCC 33591 assessed as effect on albumin levels at 1.5 to 3 mg/kg injected into shaved area of skin once daily for 4 days; type: organism-based; conditions: in vivo, other, 96 h; how it was run: as §2
Staphylococcus aureus [16] = test: Antivirulence activity against methicillin-resistant Staphylococcus aureus ATCC 33591 infected in BALB/c mouse model of skin abscess assessed as reduction in spleen histopathological changes at 1.5 to 3 mg/kg injected into shaved area of skin once daily for 4 days measured after 12 hrs post last dose by hematoxylin and eosin staining based optical microscopy; type: functional, organism-based
How it was run: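 Same MRSA ATCC 33591 skin-abscess model in female BALB/c mice (n=5/group), 40 µL compound at 1.5 or 3 mg/kg injected into the infected shaved skin once daily for 4 days. On day 4 infected skin and heart, liver, spleen, lung, kidney fixed in 4% paraformaldehyde, embedded, sectioned, H&E stained and examined by microscopy; PBS-treated uninfected and vehicle controls.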

CC(C)C[C@H](NC(=O)[C@H](Cc1c[nH]c2ccccc12)NC(=O)c1cc(Cl)ccc1Cl)B(O)O
EC50 [1]: 1400 nM
GI50 at 24 h [2]: 83400 nM
EC50 [3]: 1270 nM
IC50 [4]: 3000 to 25000 nM
IC50 [5]: 3000 to 25000 nM
inhibition [6]: Active
inhibition [7]: inactive
inhibition [8]: Dose-dependent effect
fold change (FC) (Staphylococcus aureus [9]): 2
inhibition (Staphylococcus aureus [10]): Active
Activity [11]: Non-Toxic
Activity [12]: Non-Toxic
Activity [13]: Non-Toxic
Activity [14]: Non-Toxic
Activity [15]: Non-Toxic
Activity (Staphylococcus aureus [16]): Active
